Measurements reported in ChEMBL document CHEMBL4359929, “Piperidine and piperazine inhibitors of fatty acid amide hydrolase targeting excitotoxic pathology” (Bioorg Med Chem, 2019).
Calls of active or inactive are those of the source. The rule behind the calls is not given here.

What was measured:
Monoglyceride lipase = target: T1, Monoglyceride lipase (Homo sapiens, UniProt Q99685); assay: Inhibition of human recombinant His-tagged MGL expressed in Escherichia coli BL21 DE3 cells using AHMMCE as substrate preincubated with enzyme for 15 mins followed by substrate addition and measured after every 15 mins for 3 hrs by fluorescence based assay
T1 sequence (Q99685 whole entry): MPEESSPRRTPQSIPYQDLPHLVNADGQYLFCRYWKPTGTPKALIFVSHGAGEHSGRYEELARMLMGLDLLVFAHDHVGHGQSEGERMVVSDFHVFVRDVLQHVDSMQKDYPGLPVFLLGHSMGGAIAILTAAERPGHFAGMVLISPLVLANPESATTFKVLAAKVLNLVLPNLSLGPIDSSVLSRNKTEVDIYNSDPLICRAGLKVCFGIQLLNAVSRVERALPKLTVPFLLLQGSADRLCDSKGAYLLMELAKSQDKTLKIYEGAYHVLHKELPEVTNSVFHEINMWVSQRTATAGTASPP
How it was run: (§1)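 Fluorescent enzyme assay in throughput format. Human recombinant FAAH or purified rat FAAH used arachidonoyl 7-amino-4-methylcoumarin amide as substrate; human recombinant MGL was run by a similar fluorometric procedure.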

[1] = Stability in human plasma assessed as half life; assay type: ADME, cell-free
How it was run: (§2)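 Stability assessed as half-life in human, rat and mouse plasma and gastric fluid, and in human, rat and mouse liver microsomal preparations.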

Hippocampus [2] = assay: (§3) Neuroprotective activity against Sprague-Dawley rat hippocampus assessed as decrease in KA-induced excitotoxicity by measuring increase in syn IIb level at 3 to 30 uM preincubated for 1 hr followed by KA stimulation for 2 hrs in continued presence of compound followed by KA wash out and then further incubation with compound for 24 hrs by immunoblot analysis; assay type: functional, tissue-based
How it was run: (§4)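 Sprague-Dawley rat hippocampal slices (400 μm, postnatal day 12) cultured 18–20 days at 37 °C, 5% CO2. Pretreated 60 min with 3–30 μM compound or 0.1% DMSO, then 60 μM kainic acid for 2 h with compound. Three washouts, then 24 h recovery with 30 μM compound. Harvested in groups of 7–9; GluR1, synaptophysin and synapsin IIb by immunoblot with optical density. Unpaired t-tests.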

[3] = target: T2, Fatty-acid amide hydrolase 1 (Rattus norvegicus, UniProt P97612); assay: Inhibition of rat recombinant His/GST-tagged FAAH expressed in Escherichia coli cells using AAMCA as substrate incubated for 15 mins followed by substrate addition and measured after every 20 mins for 4 hrs by fluorescence based assay; how it was run: as §1
T2 sequence (P97612 whole entry): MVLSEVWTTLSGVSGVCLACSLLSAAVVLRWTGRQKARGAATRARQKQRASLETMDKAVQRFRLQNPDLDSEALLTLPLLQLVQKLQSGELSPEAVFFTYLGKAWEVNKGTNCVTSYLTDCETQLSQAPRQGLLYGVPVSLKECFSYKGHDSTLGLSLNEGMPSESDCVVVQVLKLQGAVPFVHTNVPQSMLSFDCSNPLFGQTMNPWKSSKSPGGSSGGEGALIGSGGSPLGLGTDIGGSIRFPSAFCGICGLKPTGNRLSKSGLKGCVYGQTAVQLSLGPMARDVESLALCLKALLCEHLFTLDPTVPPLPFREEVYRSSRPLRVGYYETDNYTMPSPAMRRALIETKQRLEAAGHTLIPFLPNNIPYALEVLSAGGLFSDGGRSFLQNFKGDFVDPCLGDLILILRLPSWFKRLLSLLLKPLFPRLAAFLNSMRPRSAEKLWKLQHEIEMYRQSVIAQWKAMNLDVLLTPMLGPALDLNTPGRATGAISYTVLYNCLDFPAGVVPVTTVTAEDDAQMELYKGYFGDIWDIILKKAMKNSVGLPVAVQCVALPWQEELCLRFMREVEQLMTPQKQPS

[4] = target: T3, Monoglyceride lipase (Rattus norvegicus) (UniProt Q8R431); assay: Inhibition of MGL in rat brain membrane at 1 to 10 uM incubated for 30 mins followed by incubation with FP-Rh probe for 45 mins by ABPP assay; assay type: cell membranes
T3 sequence (whole entry): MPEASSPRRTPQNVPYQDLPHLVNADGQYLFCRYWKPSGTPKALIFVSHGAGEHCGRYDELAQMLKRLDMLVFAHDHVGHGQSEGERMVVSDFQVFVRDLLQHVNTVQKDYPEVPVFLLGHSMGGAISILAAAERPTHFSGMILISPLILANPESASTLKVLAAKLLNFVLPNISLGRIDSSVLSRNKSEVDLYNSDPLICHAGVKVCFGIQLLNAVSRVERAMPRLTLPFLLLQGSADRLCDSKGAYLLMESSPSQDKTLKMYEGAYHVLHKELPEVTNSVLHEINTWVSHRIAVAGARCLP
How it was run: (§5)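 Gel-based competitive ABPP on rat brain membrane homogenates (10 mg/mL protein). Compound at 1 and 10 μM or DMSO for 30 min at room temperature, then 10 μM rhodamine-tagged fluorophosphonate probe for 45 min at room temperature. FAAH was run with a reference FAAH inhibitor at 10 μM as positive control. Serine hydrolase labelling read by in-gel fluorescence.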

[5] = Selectivity ratio of IC50 for human full length ABHD6 expressed in Escherichia coli cells to IC50 for rat recombinant His/GST-tagged FAAH expressed in Escherichia coli cells by fluorescence based assay
[6] = target: Cannabinoid receptor 1 (Rattus norvegicus) (UniProt P20272); assay: Displacement of [3H]CP55940 from CB1 receptor in rat brain by competition-equilibrium binding analysis; assay type: tissue-based
Cannabinoid receptor 1 (Rattus norvegicus), sequence (P20272 whole entry): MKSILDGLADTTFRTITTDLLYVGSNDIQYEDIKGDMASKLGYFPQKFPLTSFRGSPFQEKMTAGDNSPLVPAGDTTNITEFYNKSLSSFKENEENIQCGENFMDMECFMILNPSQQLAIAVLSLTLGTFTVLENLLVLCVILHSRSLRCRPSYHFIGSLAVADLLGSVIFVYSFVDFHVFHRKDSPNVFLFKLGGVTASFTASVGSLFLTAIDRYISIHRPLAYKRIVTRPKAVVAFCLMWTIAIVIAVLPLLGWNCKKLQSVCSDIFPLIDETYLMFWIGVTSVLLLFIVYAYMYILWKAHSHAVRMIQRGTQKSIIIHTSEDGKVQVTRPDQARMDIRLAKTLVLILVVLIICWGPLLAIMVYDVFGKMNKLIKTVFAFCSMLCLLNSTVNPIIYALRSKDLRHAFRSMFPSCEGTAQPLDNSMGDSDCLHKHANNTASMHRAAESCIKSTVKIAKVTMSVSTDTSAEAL
How it was run: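 Rat brain membranes as CB1 source; competition-equilibrium binding against [3H]CP-55,940.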

Homo sapiens = species on record: Homo sapiens; assay: Selectivity ratio of IC50 for human full length ABHD6 expressed in Escherichia coli cells to IC50 for human recombinant MBP-tagged FAAH expressed in Escherichia coli cells by fluorescence based assay
[7] = target: Cannabinoid receptor 2 (Mus musculus) (UniProt P47936); assay: Displacement of [3H]CP55940 from mouse CB2 receptor expressed in HEK293 cells by competition-equilibrium binding analysis; assay type: cell-based
Cannabinoid receptor 2 (Mus musculus), sequence (P47936 whole entry): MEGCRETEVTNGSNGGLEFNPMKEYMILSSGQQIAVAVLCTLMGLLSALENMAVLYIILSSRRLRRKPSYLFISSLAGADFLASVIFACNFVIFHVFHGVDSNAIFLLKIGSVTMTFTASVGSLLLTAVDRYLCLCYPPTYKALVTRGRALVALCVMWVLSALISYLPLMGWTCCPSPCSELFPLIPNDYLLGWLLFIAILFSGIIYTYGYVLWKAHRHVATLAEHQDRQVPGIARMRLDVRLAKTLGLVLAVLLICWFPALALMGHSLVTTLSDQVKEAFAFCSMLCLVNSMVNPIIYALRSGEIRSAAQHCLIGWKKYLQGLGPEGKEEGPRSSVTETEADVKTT
How it was run: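 HEK293 cell membranes expressing mouse or human CB2; competition-equilibrium binding against [3H]CP-55,940.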

Hippocampus [8] = assay: as §3, with “GluR1” for “syn IIb”; assay type: functional, tissue-based; how it was run: as §4
[9] = Stability in mouse liver microsomes assessed as half life; assay type: ADME, Microsome; how it was run: as §2
[10] = Stability in rat liver microsomes assessed as half life; assay type: ADME, Microsome; how it was run: as §2
[11] = Selectivity ratio of IC50 for human recombinant His-tagged MGL expressed in Escherichia coli BL21 DE3 cells to IC50 for rat recombinant His/GST-tagged FAAH expressed in Escherichia coli cells by fluorescence based assay
[12] = target: T4, Fatty-acid amide hydrolase 1 (Rattus norvegicus) (UniProt P97612); assay: Inhibition of FAAH in rat brain membrane at 1 to 10 uM incubated for 30 mins followed by incubation with FP-Rh probe for 45 mins by ABPP assay; assay type: cell membranes; how it was run: as §5
T4 sequence (whole entry): T2 sequence (P97612 whole entry)

[13] = Stability in human gastric fluid assessed as half life; assay type: ADME, tissue-based, Gastric juice; how it was run: as §2

SMILES: C[C@@H]1CN(c2ccc(F)cc2)CCN1C(=O)Oc1cccc(N2CCS(=O)(=O)CC2)c1
- IC50 (Monoglyceride lipase): > 1000 nM
- half-life [1]: > 60 min
- inhibition (Hippocampus [2]): Active
- IC50 [3]: 6.3 nM
- inhibition [4]: inactive
- Ratio IC50 [5]: > 1000
- Activity [6]: inactive
- Ratio IC50 (Homo sapiens): > 1000
- Activity [7]: inactive
- inhibition (Hippocampus [8]): Active
- half-life [9]: 15 to 25 min
- half-life [10]: 15 to 25 min
- Ratio IC50 [11]: > 1000
- inhibition [12]: 100%
- half-life [13]: > 60 min

SMILES: O=C(Oc1cccc(N2CCS(=O)(=O)CC2)c1)N1CCC(c2ccc(N3CCC3)cc2)CC1
- IC50 (Monoglyceride lipase): > 1000 nM
- half-life [1]: > 60 min
- inhibition (Hippocampus [2]): Active
- IC50 [3]: 5.8 nM
- inhibition [4]: inactive
- Ratio IC50 [5]: > 1000
- Activity [6]: inactive
- Ratio IC50 (Homo sapiens): > 1000
- Activity [7]: inactive
- inhibition (Hippocampus [8]): Active
- half-life [9]: 15 to 25 min
- half-life [10]: 15 to 25 min
- Ratio IC50 [11]: > 1000
- inhibition [12]: 100%
- half-life [13]: > 60 min
